rRNA inh HTS = selective bacterial rRNA inhibition in E. coli. AID 720706. E. coli WT GFP vs humanized-ribosome RFP mutants, fluorescence, 24 h; stronger effect = lower value; DMSO median 0, no signal -100. GFP signal change (wild-type ribosome), % (test concentration not listed). 350,000 tested, 1.6% active;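 active = significant combined selectivity score with lowered wild-type GFP, culture density cut under 30%, mutant RFP and density less affected; inactive = any of these conditions unmet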
Vif inh = blocks HIV Vif function; HEK293T cells, Vif self-association by quenched fluorescence, imaging, 24 h; inhibition, % at 7.49 µM; 340,000 tested, 0.35% active; AID 602346; in the data active = inhibition above about 50%, passing the limit was not always enough
Cneo AK release = Cryptococcus neoformans lysis via adenylate kinase release; C. neoformans lysis, adenylate kinase release luminescence, 4 h; normalised: neutral wells 0, clomiphene wells 100; lysis activity, % at 15 µM; 360,000 tested, 0.2% active;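 active = mean lysis activity across replicates of at least 80%, whatever share of replicates individually reach that level; inactive = mean lysis activity below 80%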
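Test system: log-phase Cryptococcus neoformans yeast cells; Quantity: yeast cell density of 5 × 10^6 cells/mL; Buffer or medium: YPD; Doses: single compound concentration per well; Timing: 4 h at 37 °C static, read 1 h later; Measured by: AK luminescence; Read-out basis: lysis from increased AK signal; Control set: Clomiphene as positive control.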
PGC1a acetyl inh = modulators of PGC1a acetylation | U2OS PGC1a acetylation, AlphaScreen anti-acetyl-lysine; with virally co-expressed GCN5 acetyltransferase | inhibition, % at 15.6 µM | 350,000 tested, 0.17% active;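 active = every replicate shows inhibition of at least 40%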
PglD inh = blocks C. jejuni PglD acetyltransferase activity | purified PglD enzyme, DTNB colorimetric CoA detection | inhibition, % at 12.5 µM | 360,000 tested, 0.098% active; in the data active = inhibition above about 16%, passing the limit was not always enough
FGF22 binding = shifts melting point of recombinant human FGF22. Q9HCT0. recombinant FGF22 thermal shift, SYPRO orange fluorescence; percent of sucrose octasulfate shift, DMSO zero. activity (Tm shift, normalised), % at 9.99 µM. 340,000 tested, 1.5% active;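 active = mean Tm shift, scaled 0 neutral to 100 positive control, at about 1.3% or above, every replicate too, limit read from the data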
Target sequence (Q9HCT0 whole entry, looked up): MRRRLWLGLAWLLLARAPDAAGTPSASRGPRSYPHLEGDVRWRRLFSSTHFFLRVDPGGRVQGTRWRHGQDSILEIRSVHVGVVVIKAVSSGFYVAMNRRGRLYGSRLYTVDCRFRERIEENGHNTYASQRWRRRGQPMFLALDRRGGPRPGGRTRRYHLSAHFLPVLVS
Hits are given with their value; – = inactive; · = no result shown. Rows were chosen to be rich in hits. Some 2.9% of all compounds tested hit in one or more screens of this group.

SMILES	rRNA inh HTS	Vif inh	Cneo AK release	PGC1a acetyl inh	PglD inh	FGF22 binding
COc1ccc(NC(=O)N(C)C[C@@H]2OCCCC[C@@H](C)Oc3ccc(NC(=O)c4ccccc4)cc3C(=O)N([C@@H](C)CO)C[C@@H]2C)cc1	–	·	·	–	·	–
COC(=O)c1scc(S(=O)(=O)C(C)C)c1N/N=C(\C#N)C(=O)c1ccc(Cl)cc1	-43.4	–	·	·	·	–
C[C@H](CO)N1C[C@H](C)[C@@H](CN(C)Cc2ccccc2)OCCCC[C@H](C)Oc2ccc(NS(=O)(=O)c3cccs3)cc2C1=O	–	·	–	–	–	–
COc1ccc(NS(=O)(=O)c2ccc(N/N=C(\C)c3ccncc3)c([N+](=O)[O-])c2)cc1	-23.1	–	·	·	·	–
NS(=O)(=O)c1ccc(CCNC(=O)c2cc(-c3cc(Cl)ccc3O)n[nH]2)cc1	–	–	–	–	–	–
C[C@H](CO)N1C[C@H](C)[C@H](CN(C)C(=O)Nc2ccccc2)Oc2c(NC(=O)c3ccncc3)cccc2C1=O	–	·	–	–	–	–
CCCNC(=O)Nc1ccc2c(c1)C(=O)N(C)[C@@H]1CC[C@@H](CC(=O)O)O[C@@H]1CO2	–	·	–	–	–	–
O=C(O)C1Cc2ccccc2CN1C(=O)COc1ccc(Cl)cc1 (configuration not stated)	–	·	–	–	–	43
O=S(=O)(N[C@@H]1CC[C@@H](CCNS(=O)(=O)c2ccccc2Cl)O[C@@H]1CO)c1ccccc1	–	·	–	–	–	–
Cc1cc(/C=C2\SC(=S)N(Cc3ccco3)C2=O)c(C)n1-c1cccnc1	·	187	–	–	–	·
CC1(C)CCC(=O)N2CC[C@H]3C[C@H](OC(=O)Nc4ccc5c(c4)OCO5)C[C@@H]1[C@H]32	–	–	–	–	–	–
O=C(C[C@@H]1CC[C@@H]2[C@H](COC[C@@H](O)CN2Cc2nccs2)O1)NCc1ccccc1F	–	·	–	–	–	–
O=C(O)/C=C/C(=O)Nc1ccc(Cl)cc1C(=O)c1ccccc1	-23	–	–	–	–	–
Cc1noc(C)c1S(=O)(=O)Nc1ccc2c(c1)C(=O)N([C@@H](C)CO)C[C@@H](C)[C@@H](CN(C)Cc1ccncc1)OCCCC[C@@H](C)O2	–	·	–	–	–	–
COCCCNC(=S)N1CCN(Cc2ccc3c(c2)OCO3)CC1	–	–	·	·	·	44
CC1(C(=O)NS(=O)(=O)c2cccc(C#N)c2)CCN1C(=O)C1(c2ccc(Cl)cc2)CCC1 (configuration not stated)	-15	–	–	–	–	–
CCCNC(=O)N1CC2(CCN(C)CC2)c2c(n(C)c3cc(OC)ccc23)[C@@H]1CO	–	·	·	·	·	·
COC(=O)C1=C(C)NC(=O)NC1c1ccco1 (configuration not stated)	–	–	·	–	·	43
O=C(CN1C(=O)C2CC=CCC2C1=O)Nc1nccs1 (configuration not stated)	·	–	·	50	·	·
Cc1ccccc1NC(=S)NCc1ccc(F)cc1	–	–	–	–	–	–
COc1ccc2c3c(n(C)c2c1)[C@H](CO)NCC31CCN(Cc2ccccc2Cl)CC1	–	·	·	–	·	–
O=C(NC1CCCc2ccccc21)c1ccccc1Br (configuration not stated)	–	60	–	–	–	–
O=C(Nc1ccc(C(F)(F)F)cc1)c1csc(-c2ccncc2)n1	–	–	·	–	·	43
O=C(c1cccnc1)N1CC2(C1)[C@@H](c1ccccc1)[C@@H](CO)N2C(=O)c1cccnc1	–	·	·	–	·	·
Cc1cc(C(=O)CSc2nnc(C3CC3)n2C2CC2)c(C)n1C(C)C	–	–	–	–	–	–
COc1ccc(-c2n(CC(=O)OC3CC(C)CCC3C(C)C)c3ccccc3[n+]2C)cc1 (configuration not stated)	–	–	·	·	·	44
COC(=O)c1ccc(CSc2nnc(NC(=O)c3cc4c(s3)CCCC4)s2)cc1	·	–	·	–	·	·
Cc1nc(-c2ccccn2)nc(SCC(=O)N2CCOCC2)c1Cl	·	–	–	–	–	–
O=C(NCc1ccccc1)c1ccc(Cn2cc(C(F)(F)F)ccc2=O)cc1	·	–	–	·	–	·
CO[C@H]1CN(C)C(=O)c2cc(NS(C)(=O)=O)ccc2OC[C@@H](C)N(C(=O)CN(C)C)C[C@H]1C	–	·	–	–	–	–

Assay outcomes from PubChem BioAssay.
